Results reported in ChEMBL document CHEMBL1122984, “Synthesis and beta-lactamase inhibitory properties of 2 beta-[(acyloxy)methyl]-2-methylpenam-3 alpha-carboxylic acid 1,1-dioxides” (1985).
In brackets after ≈: the same amount, converted by molar mass.

Key:
[1] = biological target: Carbapenem-hydrolyzing beta-lactamase KPC (Klebsiella pneumoniae) (UniProt Q9F663)
[2] = biological target: Metallo-beta-lactamase type 2 (Bacteroides fragilis) (UniProt P25910); experiment: Minimum protective concentration used to protect the compound against Bacteroides fragilis A-22,695 beta-lactamase catalyzed hydrolysis
[3] = biological target: Beta-lactamase (Staphylococcus aureus) (UniProt P00807); experiment: Minimum protective concentration used to protect the compound against Staphylococcus aureus A9606 beta-lactamase catalyzed hydrolysis
[4] = system: TEM beta-lactamase (Klebsiella pneumoniae); experiment: Minimum protective concentration used to protect the compound against Klebsiella pneumoniae A20634 beta-lactamase catalyzed hydrolysis
Escherichia coli [5] = experiment: Compound alone was evaluated for minimum inhibitory concentration against Escherichia coli A20111; type: functional
Method in brief: (§1)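 Agar dilution MIC: organisms deposited onto medicated agar plates with a Steers replication device.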

Staphylococcus aureus [6] = experiment: Compound alone was evaluated for minimum inhibitory concentration against Staphylococcus aureus A9606; type: functional
Method in brief: as §1

Staphylococcus aureus [7] = experiment: Compound alone was evaluated for minimum inhibitory concentration against Staphylococcus aureus A15033; type: functional
Method in brief: as §1

Escherichia coli [8] = experiment: Compound alone was evaluated for minimum inhibitory concentration against Escherichia coli A20107; type: functional
Method in brief: as §1

Staphylococcus aureus [9] = experiment: Compound was evaluated for minimum inhibitory concentration in the presence of amoxicillin against Staphylococcus aureus A9606; type: functional
Method in brief: (§2)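 Agar dilution MIC of a 1:1 (w/w) mixture of test compound with amoxicillin. Organisms were applied to medicated agar plates with a Steers replicator.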

Escherichia coli [10] = experiment: Compound was evaluated for minimum inhibitory concentration in the presence of amoxicillin against Escherichia coli A20107; type: functional
Method in brief: as §2

Staphylococcus aureus [11] = experiment: Compound was evaluated for minimum inhibitory concentration in the presence of amoxicillin against Staphylococcus aureus A15033; type: functional
Method in brief: as §2

Escherichia coli [12] = experiment: Compound was evaluated for minimum inhibitory concentration in the presence of amoxicillin against Escherichia coli A20111; type: functional
Method in brief: as §2

Sequence of Beta-lactamase (Staphylococcus aureus) (P00807 whole entry): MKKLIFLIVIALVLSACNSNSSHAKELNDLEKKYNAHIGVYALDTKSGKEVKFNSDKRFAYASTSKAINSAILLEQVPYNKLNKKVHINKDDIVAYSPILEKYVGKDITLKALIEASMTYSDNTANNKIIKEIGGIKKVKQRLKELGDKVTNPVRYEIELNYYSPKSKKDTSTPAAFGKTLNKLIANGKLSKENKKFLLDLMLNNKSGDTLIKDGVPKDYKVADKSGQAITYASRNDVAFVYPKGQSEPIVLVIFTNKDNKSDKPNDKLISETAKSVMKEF
Sequence of Metallo-beta-lactamase type 2 (Bacteroides fragilis) (P25910 whole entry): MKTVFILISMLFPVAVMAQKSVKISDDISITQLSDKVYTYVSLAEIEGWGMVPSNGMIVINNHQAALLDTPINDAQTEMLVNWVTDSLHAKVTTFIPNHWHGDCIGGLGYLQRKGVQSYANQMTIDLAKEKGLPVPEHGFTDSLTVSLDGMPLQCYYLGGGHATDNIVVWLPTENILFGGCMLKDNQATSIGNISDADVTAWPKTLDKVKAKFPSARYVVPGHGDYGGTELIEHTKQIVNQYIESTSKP
Sequence of Carbapenem-hydrolyzing beta-lactamase KPC (Klebsiella pneumoniae) (Q9F663 whole entry): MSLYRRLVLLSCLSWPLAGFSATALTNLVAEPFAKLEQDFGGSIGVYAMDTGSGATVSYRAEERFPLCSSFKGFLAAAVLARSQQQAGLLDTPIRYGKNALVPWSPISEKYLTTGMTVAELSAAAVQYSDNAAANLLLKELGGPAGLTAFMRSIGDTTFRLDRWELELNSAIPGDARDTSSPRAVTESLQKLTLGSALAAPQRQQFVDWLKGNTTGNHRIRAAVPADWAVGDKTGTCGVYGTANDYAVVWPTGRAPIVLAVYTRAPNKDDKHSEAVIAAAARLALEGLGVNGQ

| Structure (SMILES) | MPC [2] | MPC [3] | MPC [4] | MIC (Escherichia coli [5]) | MIC (Staphylococcus aureus [6]) | MIC (Staphylococcus aureus [7]) | MIC (Escherichia coli [8]) | further results |
| --- | --- | --- | --- | --- | --- | --- | --- | --- |
| CC1(C)[C@H](C(=O)O)N2C(=O)C[C@H]2S1(=O)=O | – | – | – | – | – | – | – | MPC [1]: 1.6 µg/mL |
| C[C@]1(CBr)[C@H](C(=O)O)N2C(=O)CC2S1(=O)=O (stereo partly drawn) | 12.5 µg/mL | 3.1 µg/mL | 1.6 µg/mL | – | – | – | – | – |
| C[C@]1(CCl)[C@H](C(=O)O)N2C(=O)CC2S1(=O)=O (stereo partly drawn) | 12.5 µg/mL | 3.1 µg/mL | 3.1 µg/mL | – | – | – | – | – |
| C[C@]1(CO)[C@H](C(=O)O)N2C(=O)CC2S1(=O)=O (stereo partly drawn) | 100 µg/mL | > 100 µg/mL | 6.2 µg/mL | – | – | – | – | – |
| CC1(C)S[C@@H]2[C@H](NC(=O)[C@H](N)c3ccc(O)cc3)C(=O)N2[C@H]1C(=O)O [AMOXICILLIN] | – | – | – | > 125 µg/mL | 32 µg/mL (≈ 87.6 µM) | 32 µg/mL (≈ 87.6 µM) | > 125 µg/mL | – |
| O=C(O)[C@H]1/C(=C/CO)O[C@@H]2CC(=O)N21 [CLAVULANIC ACID] | 63 µg/mL | – | – | 63 µg/mL (≈ 316 µM) | 32 µg/mL (≈ 161 µM) | 63 µg/mL (≈ 316 µM) | 63 µg/mL (≈ 316 µM) | MIC (Staphylococcus aureus [9]): 2 µg/mL; MIC (Escherichia coli [10]): 16 µg/mL; MIC (Staphylococcus aureus [11]): 4 µg/mL; MIC (Escherichia coli [12]): 4 µg/mL |
